Laboratory results from PubChem BioAssay AID602246 (The Scripps Research Institute Molecular Screening Center, 2012).
Unmarked numbers belong to inactive results. Calls of active or inactive are those of the source.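 Rule for the calls: active = t-test against the solvent control gives p below 0.05 and normalized ATPase activity falls by at least 10%; inactive = the rest.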

Assay: calcium desensitizers of cardiac myofibril ATPase, late-stage follow-up, mechanism study for cardiac RTF inhibitor project, biochemical, absorbance, porcine cardiac myofibrils, powder samples (AID 602246)
Details: ATPase Pi absorbance 660 nm, at 10 µM, hits give low values
Summary of the method: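 Assay system – porcine cardiac myofibrils · Doses – single compound dose of 10 µM, DMSO vehicle · Measured by – phosphate absorbance at 660 nm · Read-out – ATPase activity ratio, compound-well mean over DMSO-well mean · Benchmarks – DMSO-only wells as reference control · Repeats – Quintuplicate wells per compound · Times – 5 min compound preincubation, then 7 min ATPase reaction, 25 °C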

Row | SMILES | normalized ATPase activity
1 | O=C(O)c1cccc(-n2cccc2/C=C2/NC(=O)N(c3ccc(Cl)cc3)C2=O)c1 | 0.975
2 | NCCCCCCNS(=O)(=O)c1cccc2c(Cl)cccc12 | 0.854 (active)
3 | O=C(O)c1ccc2nc(-c3ccco3)c(-c3ccco3)nc2c1 | 1.03
4 | O=C(O)c1ccc2c(c1)[C@@H]1C=CC[C@@H]1[C@H](c1ccccn1)N2 | 0.982
5 | COc1cccc2c1NC(C(=O)O)C1CC=CC21 (stereo not given) | 1.03
